Efflux pump mplx: antifungal efflux pump inhibition, Nile Red retention. S. cerevisiae Candida pump triplex. inhibition, % at 10 µM. 0.44% of 330,000 active. AID 485275;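 active means plate passing quality check with inhibition over a set limit, or well fluorescence over plate mean plus 4 SD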;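 further: Nile Red retained in pooled yeast measured as flow cytometry median fluorescence; 0% = buffer negative control and 100% = Enniatin B positive control; higher means more Nile Red kept so more efflux inhibition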
Tb MetRS inh: blocks T. brucei methionyl-tRNA synthetase activity | purified T. brucei MetRS, ATP depletion, Kinase-Glo luminescence | inhibition, % at 11.9 µM | 0.4% of 360,000 active;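 active means inhibition above a per-plate cutoff of the control wells' mean inhibition plus 3 SD, cut at about 5.5% in these data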;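 further: 0% = DMSO wells median and 100% = median of wells with control inhibitor compound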
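Material: T. brucei methionyl-tRNA synthetase, purified; reagent: substrates ATP, L-methionine and bulk Escherichia coli tRNA; dosing: 11.9 µM single point; timing: 15 min plus 2 h at 25 °C; detection: luminescence of leftover ATP; evaluation: % inhibition; control set: DMSO-only wells as low control; replicates: singlicate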
H9c2 TAG inh: triacylglycerol accumulation inhibition; AID 651582; H9c2 cells, Nile Red lipid (TAG) fluorescence; cells loaded with 200 µM oleic acid; 0.66% of 230,000 active; inhibition, % at 12.5 µM;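 active means pattern-corrected inhibition of lipid staining of at least 50% with the nuclear-stain viability signal not falling by more than 50%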;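 further: 0% = DMSO wells and 100% = triacsin C control wells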
AHR act: activates the human aryl hydrocarbon receptor; P35869; AHR-responsive luciferase reporter cells, luminescence; activation, % at 5 µM; 2.5% of 320,000 active; in the data active means activation above about 47%;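 further: 0% = vehicle wells and 100% = reference agonist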
Target sequence (P35869 whole entry, looked up): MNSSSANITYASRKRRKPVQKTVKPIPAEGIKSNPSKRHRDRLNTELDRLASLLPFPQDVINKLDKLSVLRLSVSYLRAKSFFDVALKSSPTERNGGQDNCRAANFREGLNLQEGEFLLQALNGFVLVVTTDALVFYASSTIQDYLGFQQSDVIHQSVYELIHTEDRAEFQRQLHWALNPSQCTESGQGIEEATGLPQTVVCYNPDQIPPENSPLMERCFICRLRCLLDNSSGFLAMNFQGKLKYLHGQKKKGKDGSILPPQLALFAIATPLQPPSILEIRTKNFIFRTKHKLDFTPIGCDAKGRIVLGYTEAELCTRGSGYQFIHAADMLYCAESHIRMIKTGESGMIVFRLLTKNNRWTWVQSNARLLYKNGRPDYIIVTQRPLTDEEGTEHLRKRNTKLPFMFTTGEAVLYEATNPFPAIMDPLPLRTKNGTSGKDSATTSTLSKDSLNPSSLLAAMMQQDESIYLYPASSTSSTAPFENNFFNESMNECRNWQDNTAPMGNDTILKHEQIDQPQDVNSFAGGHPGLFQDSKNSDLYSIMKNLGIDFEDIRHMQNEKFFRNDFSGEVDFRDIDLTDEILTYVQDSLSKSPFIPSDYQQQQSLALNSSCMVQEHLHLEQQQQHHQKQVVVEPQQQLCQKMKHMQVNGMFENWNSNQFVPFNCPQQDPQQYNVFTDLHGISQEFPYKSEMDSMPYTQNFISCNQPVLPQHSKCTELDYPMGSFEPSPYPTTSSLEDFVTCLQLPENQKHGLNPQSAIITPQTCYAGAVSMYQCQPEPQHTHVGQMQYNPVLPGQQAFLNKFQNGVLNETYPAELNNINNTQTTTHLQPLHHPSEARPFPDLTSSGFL
SMARCA2 activ: SMARCA2 function activation, primary screen | MG213 cells, MMTV-luciferase reporter, dexamethasone, overnight | AID 652017 | activation, % at 9.1 µM | 1% of 370,000 active; in the data active means activation above about 7.8%;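 further: 0% = vehicle wells and 100% = reference activator wells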
TAG conf: triacylglycerol accumulation inhibition, confirmation. shares compounds with H9c2 TAG inh. H9c2 lipid accumulation, Nile Red fluorescence; cells loaded with 200 µM oleic acid. inhibition, % at 12.5 µM. 71% of 990 active;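 active means mean inhibition across replicates of 40% or more; inactive means mean inhibition below 40%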;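 further: plate controls were DMSO only wells for no effect and Triacsin C treated wells for full effect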
SMARCA2 conf: SMARCA2 activation, confirmation screen | shares compounds with SMARCA2 activ | MG213 cells, MMTV-luciferase with dexamethasone, luminescence, overnight; MG213 cells expressing E1A, Rb sequestered; DMSO wells 0%, reference activator 100% | activation, % at 9.1 µM | 30% of 3,500 active | AID 652260;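 active means activation above its plate's cutoff, the mean activation of tested wells plus 3 SD, cut at about 7.9% in these data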
GAL4-VP16 Luc: counter-screen for SMARCA2 activators: GAL4-VP16 luciferase reporter activation; shares compounds with SMARCA2 activ; HEK293 GAL4-VP16 pG5luc reporter, luciferase luminescence; scaled: DMSO wells 0%, SAHA wells 100%; activation, % at 9.1 µM; 41% of 3,500 active; AID 686939;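 active means activation above the solvent-only control well mean plus 3 SD, averaged across control plates, cut at about 5.2% in these data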
Active calls of the source: *; x = not tested or not shown; ! = not active in a repeat. A selection: hits, their analogues and other compounds. The true share with any hit is near 4.1%.

SMILES	Efflux pump mplx	Tb MetRS inh	H9c2 TAG inh	AHR act	SMARCA2 activ	TAG conf	others
O=C(c1cc(-c2ccncc2)nc2c(Cl)cccc12)N1CCN(c2ccccc2F)CC1	0	0	56*	18	0	69*
CC(C)(C)c1ccc(-c2nnc3n2N=C(c2ccc4ccccc4c2)CS3)cc1	x	x	x	x	-4	x
CNC(=O)c1sccc1-n1cccc1	0	-1	6	2	-2	x
CCCCCC(/C=N/Nc1ccc(S(=O)(=O)N2CCOCC2)cc1[N+](=O)[O-])=C\c1ccccc1	0	-1	59*	0	-3	63*
Cc1ccccc1NC(=O)CSc1ccc(-c2cccnc2)nn1	0	0	2	37	-3	x
CCCCn1cnc2c([nH]c3ccccc32)c1=O	0	1	x	-1	2	x
O=C1N[C@@H](Cc2ccccc2)COC(=O)[C@@H](Cc2ccc(F)cc2)CC/C=C/C[C@@H]1CC(=O)N(CCO)Cc1ccccc1	0	0	55*	0	-1	44*
Cc1ccc(C(=O)Nc2cccc(C(F)(F)F)c2)cc1NC(=O)c1nccn1C	0	1	96*!	16	6	9
CCOC(=O)[C@H]1[C@H]2COc3ccc(Cl)cc3[C@@H]2N2C(=O)c3cc(OC)ccc3NC(=O)[C@@]12C	x	0	58*	3	0	41*
CCn1c(COc2ccc(Cl)cc2)nnc1SCC(=O)Nc1ccccc1-c1ccccc1	x	x	x	x	-5	x
COc1ccc(C(=O)Nc2ccncc2)cc1[N+](=O)[O-]	0	0	x	x	0	x
COc1cc(C2c3cc4c(cc3C(O)C3COCC23)OCO4)cc(OC)c1OC (stereo not drawn)	x	0	25	x	-1	x
Cc1onc(-c2ccc(Cl)cc2Cl)c1-c1csc(N/N=C/c2ccccc2)n1	0	0	61*	16	-5	42*
Cc1cc(C(=O)COC(=O)c2ccc([N+](=O)[O-])o2)c(C)n1CC1CCCO1 (stereo not drawn)	0	1	72*	0	8.5*	54*	SMARCA2 conf=1;GAL4-VP16 Luc=1
CCN(CC)c1ccc(/C=N/Nc2nc(C)cc(C)n2)cc1	0	0	51*	12	8.1*	30	SMARCA2 conf=-4;GAL4-VP16 Luc=1
Cc1ccc(NC(=O)CCN2C(=O)c3cccc4cccc(c34)C2=O)cc1	0	0	3	47	3	x
NCCC(=O)N1c2ccccc2Sc2ccc(Cl)cc21	0	0	68*	-3	-2	40
CCn1c(SCC(=O)Nc2nc(-c3ccc(C)cc3)cs2)nnc1-c1ccccc1O	0	0	80*	7	-2	68*
Cc1cc(C)nc(Sc2ncnc(N)c2[N+](=O)[O-])n1	0	0	61*	4	1	37
O=C(Cn1cc(C(=O)C2CC2)c2ccccc21)NCc1ccc2c(c1)OCO2	0	1	51*	14	-5	26
CCN(CC)Cc1c(O)ccc2c(=O)c(-c3ccc4c(c3)OCCO4)coc12	0	-1	-1	-3	-2	x
COc1ccc(CNS(=O)(=O)/C=C/c2cc(C)ccc2CNC(=O)OC(C)(C)C)cc1	x	x	x	x	-6	x
O=C(c1ccoc1)N1CCN(c2cc(-c3cccc(F)c3)nc3cc(-c4cccc(Cl)c4)nn23)CC1	x	-1	57*	x	-4	49*
Cc1cccc(-c2cccc3c4c([nH]c23)[C@@H]2C[C@H]3[C@@H](C(=O)N2CC4)[C@H](C)ON3C)c1	x	x	x	x	-2	x
O=C(COc1ccc(Br)cc1CNC1CCCCC1)NCCc1ccccc1	0	-1	59*	1	1	39
SMILES	Efflux pump mplx	Tb MetRS inh	H9c2 TAG inh	AHR act	SMARCA2 activ	TAG conf	others
CNC(=O)c1ccccc1NC(=O)c1c(O)c2c([nH]c1=O)CCCC2	0	-1	-14	22	-3	x
Cc1cc(=O)oc2cc(NC(=O)c3cc4ccccc4o3)ccc12	0	x	x	25	2	x
CCOc1ccc2nc(SCC(=O)NCc3ccc(OC)cc3)[nH]c2c1	0	0	x	x	-3	x
C=CCn1cnc2c(c1=O)c1nc3ccccc3nc1n2/N=C/c1cc(OC)c(OC)c(OC)c1	0	0	79*	0	-4	37
Oc1c(C=C2N=c3ccccc3=N2)sc(=S)n1-c1ccc(F)cc1	0	1	-12	15	-2	x
C[C@H]1Cn2nnc(-c3ccccc3)c2Cn2c3ccccc3c(=O)n21	x	x	x	x	7	x
COC(=O)[C@H](C(C)C)N(Cc1cn(Cc2ccccc2)nn1)S(=O)(=O)c1ccc(F)cc1Br	x	x	x	x	-4	x
COc1ccc(-c2sc3ccc(N4CCOCC4)cc3c2C#CCCO)cc1	0	0	51*	97*	0	55*
CN1/C(=C\C(=S)NC(=O)c2ccccc2Cl)C(C)(C)c2ccccc21	0	-1	-130	20	-4	x
Cn1cc(/C=N/n2cnc3scc(-c4ccc(Cl)cc4)c3c2=O)c2ccccc21	0	0	61*	36	0	69*
CCN(CC)CCNc1ncnc2c1sc1nc(N3CCCC3)c3c(c12)CC(C)(C)OC3	0	-1	56*	2	8.3*	45*	SMARCA2 conf=4;GAL4-VP16 Luc=0
CNC(=S)NN=C(C)c1ccc(OC)cc1O	x	0	72*	x	1	41*
Cc1[nH]c2ccccc2c1/C=N/Nc1ccccn1	x	x	x	x	1	x
CC(C)(C)OC(=O)N1CCC(CC2CC(c3ccc(Cl)cc3)=NO2)(C(=O)NCC2CCCCC2)CC1 (stereo not drawn)	0	0	67*	0	3	18
CCN1CCN(c2ncc3c(n2)CC(c2cc(OC)c(OC)c(OC)c2)CC3=O)CC1 (stereo not drawn)	0	0	60*	-5	-4	82*
C=CCN1[C@@H](C)COc2cccc(F)c2S1(=O)=O	x	x	x	x	-1	x

Screening data: PubChem, several laboratories
